From publication PMC10905627 (Oncogene, 2018)
Like-named read-outs stand apart in the source and are kept apart here.

Key:
[1] = tested on: H1299 tumors; assay: H1299 tumor xenografts in humanized NSG mice; type: in vivo, mouse
[2] = biological target: T1, ALK5/TGFβR1 (Homo sapiens, UniProt P36897); conditions: read-out: IC50 ALK5/TGFβR1; ATP 10 μM
T1 sequence (P36897 34-503): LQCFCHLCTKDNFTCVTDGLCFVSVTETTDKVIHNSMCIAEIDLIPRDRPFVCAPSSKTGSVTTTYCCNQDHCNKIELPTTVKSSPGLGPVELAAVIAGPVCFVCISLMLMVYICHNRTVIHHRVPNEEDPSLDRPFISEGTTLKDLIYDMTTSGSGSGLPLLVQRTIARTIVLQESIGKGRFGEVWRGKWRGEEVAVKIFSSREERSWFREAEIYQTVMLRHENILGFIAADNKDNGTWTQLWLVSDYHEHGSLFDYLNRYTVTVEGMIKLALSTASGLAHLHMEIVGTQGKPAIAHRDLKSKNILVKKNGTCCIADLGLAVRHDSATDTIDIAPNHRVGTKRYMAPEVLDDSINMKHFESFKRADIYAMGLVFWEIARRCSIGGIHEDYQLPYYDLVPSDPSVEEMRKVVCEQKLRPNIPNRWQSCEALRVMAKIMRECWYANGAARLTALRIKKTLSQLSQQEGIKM

[3] = biological target: ALK3/BMPR1A (Homo sapiens, UniProt P36894); assay: IC50 kinase assay ALK3; type: biochemical; conditions: ATP 10 μM
[4] = tested on: H1299 cells; assay: TUNEL assay; type: cell-based, human; conditions: H1299, 24 h
[5] = biological target: T2, BMPR2 (Homo sapiens, UniProt Q13873); assay: IC50 kinase assay BMPR2; type: biochemical
T2 sequence (Q13873 27-1038): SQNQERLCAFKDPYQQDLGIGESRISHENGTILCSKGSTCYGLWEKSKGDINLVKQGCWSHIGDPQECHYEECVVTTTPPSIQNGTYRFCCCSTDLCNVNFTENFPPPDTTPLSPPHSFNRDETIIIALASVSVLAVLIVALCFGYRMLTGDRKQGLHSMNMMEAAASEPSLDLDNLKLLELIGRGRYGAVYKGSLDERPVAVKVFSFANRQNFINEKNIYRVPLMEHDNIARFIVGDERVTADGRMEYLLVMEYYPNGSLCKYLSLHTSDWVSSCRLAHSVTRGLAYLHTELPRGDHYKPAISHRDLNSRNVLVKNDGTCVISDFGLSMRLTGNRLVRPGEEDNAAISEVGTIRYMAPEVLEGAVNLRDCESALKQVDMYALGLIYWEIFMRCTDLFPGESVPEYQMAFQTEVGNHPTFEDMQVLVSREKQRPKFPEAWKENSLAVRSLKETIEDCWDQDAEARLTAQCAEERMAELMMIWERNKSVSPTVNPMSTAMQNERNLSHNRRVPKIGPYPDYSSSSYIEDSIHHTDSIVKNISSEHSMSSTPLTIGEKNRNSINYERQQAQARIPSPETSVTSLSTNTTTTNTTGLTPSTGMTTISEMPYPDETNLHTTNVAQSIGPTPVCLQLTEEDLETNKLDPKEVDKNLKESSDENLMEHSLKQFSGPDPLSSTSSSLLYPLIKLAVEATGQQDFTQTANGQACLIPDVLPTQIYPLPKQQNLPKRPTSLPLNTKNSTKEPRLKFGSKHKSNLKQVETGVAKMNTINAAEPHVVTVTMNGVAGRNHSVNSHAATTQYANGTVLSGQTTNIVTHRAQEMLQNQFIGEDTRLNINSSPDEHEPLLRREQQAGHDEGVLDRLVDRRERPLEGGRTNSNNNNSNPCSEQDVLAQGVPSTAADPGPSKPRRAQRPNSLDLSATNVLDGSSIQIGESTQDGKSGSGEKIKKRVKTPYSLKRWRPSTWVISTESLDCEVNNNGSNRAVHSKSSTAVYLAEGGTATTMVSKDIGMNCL

[6] = tested on: caspase-3, PARP in H1299 cells; assay: Western blot of activated caspase-3 and PARP; type: cell-based, human; conditions: H1299, 3 days
Method in brief: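 H1299 cells treated with test compound, and total protein quantified by BCA. Lysates separated by SDS-PAGE onto nitrocellulose and blocked at least 2 h. Probed overnight at 4 °C with rabbit monoclonal anti-activated caspase-3 and anti-PARP, with actin or GAPDH as loading control. Secondary antibody 1 h at room temperature, then enhanced chemiluminescence detection.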

[7] = biological target: T3, ALK2/ACVR1 (Homo sapiens, UniProt Q04771); assay: IC50 kinase assay ALK2; type: biochemical; conditions: ATP 10 μM
T3 sequence (Q04771 21-509): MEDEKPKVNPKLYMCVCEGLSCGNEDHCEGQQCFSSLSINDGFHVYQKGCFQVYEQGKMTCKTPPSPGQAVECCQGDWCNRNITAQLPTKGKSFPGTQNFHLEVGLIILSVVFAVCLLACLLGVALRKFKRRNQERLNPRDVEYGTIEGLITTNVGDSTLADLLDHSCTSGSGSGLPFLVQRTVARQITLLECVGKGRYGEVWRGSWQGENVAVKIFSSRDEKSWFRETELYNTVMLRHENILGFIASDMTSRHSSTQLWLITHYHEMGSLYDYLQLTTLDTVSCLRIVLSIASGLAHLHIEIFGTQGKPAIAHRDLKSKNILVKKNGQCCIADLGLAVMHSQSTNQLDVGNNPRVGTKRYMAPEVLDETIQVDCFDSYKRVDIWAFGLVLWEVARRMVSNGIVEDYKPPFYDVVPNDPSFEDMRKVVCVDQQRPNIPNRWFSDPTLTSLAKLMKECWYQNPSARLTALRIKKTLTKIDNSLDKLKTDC

[8] = tested on: Id1, TAK1, XIAP in H1299 tumors; assay: Western blot of BMP downstream targets in H1299 tumor xenografts; type: in vivo, mouse; conditions: NSG mice, 4 days
Method in brief: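 Xenografts made by intradermal flank injection of 2 million H1299 cells into NSG mice. At about 4 mm × 4 mm, mice received test compound at 3 or 10 mg/kg twice daily, or DMSO, for four days. Tumor protein (BCA-quantified) run on SDS-PAGE and blotted to nitrocellulose. Probed with anti-Id1, anti-pTAK1 and anti-XIAP (primary overnight at 4 °C), then ECL detection.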

[9] = tested on: A549 cells; assay: Cell growth A549; type: cell-based, human; conditions: A549, activating K-Ras mutation
Method in brief: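 A549 cells grown in DMEM with 5% FBS, seeded in six-well plates and exposed to test compound from the following day for the set time. Live and dead cells were counted on a Vi-CELL analyser by trypan blue exclusion, 500 cells per sample.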

[10] = treatment day 21, IHC image analysis

Sequence of ALK3/BMPR1A (P36894 24-532): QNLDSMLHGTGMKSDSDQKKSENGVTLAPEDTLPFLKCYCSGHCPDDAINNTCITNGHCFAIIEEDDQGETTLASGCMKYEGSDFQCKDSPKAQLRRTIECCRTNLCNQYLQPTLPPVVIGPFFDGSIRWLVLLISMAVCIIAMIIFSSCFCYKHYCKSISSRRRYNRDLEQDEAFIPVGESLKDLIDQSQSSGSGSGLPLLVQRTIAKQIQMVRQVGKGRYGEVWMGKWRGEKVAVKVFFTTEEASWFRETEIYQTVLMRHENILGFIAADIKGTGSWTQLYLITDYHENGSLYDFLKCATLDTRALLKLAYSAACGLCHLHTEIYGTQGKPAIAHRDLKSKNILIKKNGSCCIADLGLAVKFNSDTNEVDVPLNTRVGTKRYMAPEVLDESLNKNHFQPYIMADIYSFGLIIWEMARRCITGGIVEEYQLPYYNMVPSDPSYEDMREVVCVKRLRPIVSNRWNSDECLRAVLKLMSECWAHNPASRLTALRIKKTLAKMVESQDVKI

c1ccc2c(-c3cnn4cc(-c5ccc(OCCN6CCCCC6)cc5)cnc34)ccnc2c1 [JL5]
size and weight of tumors vs vehicle control ([1]; 10 mg/kg twice daily, 13 days): significant difference in the size and weight
regression in tumor size ([1]; 10 mg/kg twice daily, from treatment day 7 to day 12): ~ 35%
necrotic cells compared to control tumors ([1]; 13 days, H&E image analysis): twice the number of necrotic cells
cell death by H&E staining ([1]; 21 days): no noteworthy histomorphological differences
proliferation of tumor cells (Ki67) ([1]; 21 days): significant reduction in proliferation
increase in CD3+ cells within tumor vs DMSO control [1, 10]: 67%
increase in CD4+ cells within tumor vs DMSO control [1, 10]: 80%
IC50 [2]: 440 nM
IC50 ALK3/BMPR1A [3]: single digit nanomolar
IC50 ([3]; read-out: IC50 ALK3/BMPR1A): < 5 nM
DNA double-stranded breaks (TUNEL) [4]: induces DNA double-stranded breaks
IC50 ([5]; read-out: IC50 BMPR2, ATP 10 μM): 8.51 µM
IC50 ([5]; read-out: IC50 for the BMP type II receptor BMPR2): ~8 µM
activation of caspase-3 and cleavage of PARP [6]: induced the activation of caspase-3 and cleavage of PARP
IC50 ALK2/ACVR1 [7]: single digit nanomolar
IC50 ([7]; read-out: IC50 ALK2/ACVR1): 1 nM
expression of Id1 in tumors ([8]; 3 mg/mL): feedback increase in the expression of Id1
protein expression of Id1, TAK1, XIAP in tumors ([8]; 10 mg/kg): decreased protein expression of Id1 and TAK1 but not XIAP
growth of A549 cells [9]: suppressed growth
